Results taken from PMC4111141 (Bioorganic & medicinal chemistry letters, 2014).

Molecular target: T1, Orco derived from Drosophila melanogaster (DmOrco) (Drosophila melanogaster, UniProt Q9VNB5)
T1 sequence (Q9VNB5 1-486): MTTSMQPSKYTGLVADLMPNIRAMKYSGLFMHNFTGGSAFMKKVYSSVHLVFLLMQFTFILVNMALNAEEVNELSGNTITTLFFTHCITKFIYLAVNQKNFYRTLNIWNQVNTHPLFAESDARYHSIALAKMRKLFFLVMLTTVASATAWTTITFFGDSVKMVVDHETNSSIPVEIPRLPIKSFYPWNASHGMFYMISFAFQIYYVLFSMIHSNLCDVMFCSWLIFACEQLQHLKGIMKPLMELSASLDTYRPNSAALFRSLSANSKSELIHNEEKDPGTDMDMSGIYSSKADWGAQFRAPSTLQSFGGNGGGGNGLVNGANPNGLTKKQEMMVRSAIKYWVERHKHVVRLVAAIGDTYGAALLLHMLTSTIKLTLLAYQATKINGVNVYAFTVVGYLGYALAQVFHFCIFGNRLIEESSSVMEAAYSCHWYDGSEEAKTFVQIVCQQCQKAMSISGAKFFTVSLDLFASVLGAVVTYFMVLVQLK
Assay: high-throughput calcium mobilization/imaging assay for Orco agonist activity
Type: cell-based
Conditions: HEK293 cells stably expressing DmOrco; for % VUAA1 efficacy: maximum agonism of the compound, normalized to the activity of VUAA1; for EC50: mean result of 4 experiments, LA = Low agonism, agonism only at the highest concentration tested, no EC50 could be calculated
How it was run: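 HEK293 cells stably expressing Drosophila melanogaster Orco, alone or in some cases with tuning OR subunits. Calcium mobilization/imaging read in high-throughput format across increasing test compound concentrations. EC50 and maximal agonism were taken from concentration-response curves. Maximal agonism was expressed as a percentage of reference agonist VUAA1 activity. Values are the mean of 4 experiments.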

**Q.** How did the “% VUAA1 efficacy” value turn out when CCn1c(SCC(=O)Nc2ccc(Br)cc2)nnc1-c1cccnc1 [6j] was run?
**A.** No agonism

**Q.** With CCc1cccc(NC(=O)CSc2nnc(-c3cccnc3)n2CC)c1 [6b] as the compound, how does the “Orco agonist activity (in words)” value read?
**A.** completely abrogated activity

**Q.** And the “% VUAA1 efficacy” value?
**A.** No agonism

**Q.** Which results are given for CCc1ccc(NC(=O)CSc2nnc(-c3cccnc3)n2CC)cc1 [6a]?
**A.** % VUAA1 efficacy: 100%; EC50: 35.1 µM; EC50 (listed as VUAA1): 35 µM
